Consider four molecules from ChEMBL document CHEMBL1142559, “ent-halimane diterpenes and a guaiane sesquiterpene from Cladogynos orientalis” (J Nat Prod, 2005).

The test system of assay [1] is Mycobacterium tuberculosis. Description: Antitubercular activity against Mycobacterium tuberculosis H37Ra. The class given is functional. Put shortly:
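Microplate alamar blue assay with M. tuberculosis H37Ra as test organism; MIC recorded in µg/mL; isoniazid and kanamycin sulfate served as reference drugs.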

In the next assay the test system is NCI-H187. The assay is described as follows: Cytotoxicity against human NCI-H187 cells after 72 hrs by SRB assay. It is filed as functional, cell-based. Conditions: NCI-H187, 72 h. A digest of the protocol: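 Small cell lung cancer NCI-H187 cells exposed at 37 °C for 72 h, then sulforhodamine B added for read-out; IC50 given in µg/mL; ellipticine as reference substance.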

As a reminder, the MIC is the lowest concentration found to suppress growth. Low values mean a more susceptible organism, high ones a less susceptible organism. Usually IC50 stands for the point on the concentration scale where inhibition reaches its midpoint. `C[C@@H]1CCC2=C(CCC[C@]2(C)C(=O)O)[C@@]1(C)CCc1ccoc1` showed an MIC in assay [1] of under 12.5 µg/mL. Besides, the IC50 in the assay on NCI-H187 is under 5 µg/mL.
`COC(=O)[C@@]1(C)CC(=O)C=C2[C@@]3(C)C=C(c4ccoc4)O[C@]21CC[C@H]3C`: the MIC in assay [1] is under 12.5 µg/mL. The IC50 with NCI-H187 was under 5 µg/mL.
Molecule `C[C@@H]1CCC2=C(C[C@H]3C[C@]2(C)C(=O)O3)[C@@]1(C)CC(=O)c1ccoc1` returned an MIC in assay [1] of under 12.5 µg/mL. This molecule also gave an IC50 in the assay on NCI-H187 of under 5 µg/mL.
In assay [1], `C[C@@H]1CCC2=C(C[C@H]3C[C@]2(C)C(=O)O3)[C@@]1(C)CCc1ccoc1` yielded an MIC of under 12.5 µg/mL. The IC50 in the assay on NCI-H187 was under 5 µg/mL.
